From ChEMBL document CHEMBL1125911, “Synthesis and biological activity of new HMG-CoA reductase inhibitors. 3. Lactones of 6-phenoxy-3,5-dihydroxyhexanoic acids” (J Med Chem, 1991) come the findings set out here.

Experiment [1] has as its target T1, 3-hydroxy-3-methylglutaryl-coenzyme A reductase (Rattus norvegicus, UniProt P51639).
T1 sequence (P51639 whole entry): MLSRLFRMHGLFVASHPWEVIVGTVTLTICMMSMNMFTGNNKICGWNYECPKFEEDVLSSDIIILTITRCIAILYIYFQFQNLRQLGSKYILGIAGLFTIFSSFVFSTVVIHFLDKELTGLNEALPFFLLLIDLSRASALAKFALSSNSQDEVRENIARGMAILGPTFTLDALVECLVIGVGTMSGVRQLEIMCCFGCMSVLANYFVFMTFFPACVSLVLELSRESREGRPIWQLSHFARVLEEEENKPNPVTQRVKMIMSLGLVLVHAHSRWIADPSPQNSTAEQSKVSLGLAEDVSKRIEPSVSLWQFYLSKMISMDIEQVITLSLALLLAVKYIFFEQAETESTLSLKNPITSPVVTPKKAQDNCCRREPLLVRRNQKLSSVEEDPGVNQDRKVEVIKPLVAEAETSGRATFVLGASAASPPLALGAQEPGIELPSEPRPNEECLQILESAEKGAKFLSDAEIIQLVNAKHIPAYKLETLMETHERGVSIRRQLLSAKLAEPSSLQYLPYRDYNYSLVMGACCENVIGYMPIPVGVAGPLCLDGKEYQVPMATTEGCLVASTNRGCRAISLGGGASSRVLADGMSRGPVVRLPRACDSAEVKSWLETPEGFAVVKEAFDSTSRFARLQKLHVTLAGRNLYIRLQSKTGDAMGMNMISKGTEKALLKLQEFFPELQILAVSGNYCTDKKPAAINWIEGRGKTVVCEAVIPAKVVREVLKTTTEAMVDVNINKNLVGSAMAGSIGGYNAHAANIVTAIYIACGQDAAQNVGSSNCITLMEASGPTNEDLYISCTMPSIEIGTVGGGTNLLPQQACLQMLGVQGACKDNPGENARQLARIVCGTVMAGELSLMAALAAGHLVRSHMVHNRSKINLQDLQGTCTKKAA
As to the kind of experiment: In vitro inhibition of HMG-CoA reductase in solubilized rat liver.

For experiment [2], the target named is T2, 3-hydroxy-3-methylglutaryl-coenzyme A reductase (Rattus norvegicus) (UniProt P51639).
T2 sequence (whole entry): T1 sequence (P51639 whole entry)
Briefly: (§1) Inhibition of HMG-CoA reductase compared to mevinolin. The essentials:
(§2)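 Solubilized, partially purified rat liver HMG-CoA reductase. IC50 from four or five inhibitor concentrations. Relative potency compared IC50 with mevinolin (set to 100), corrected for molecular weight.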

For experiment [3], the target named is T3, 3-hydroxy-3-methylglutaryl-coenzyme A reductase (Homo sapiens, UniProt P04035).
T3 sequence (P04035 whole entry): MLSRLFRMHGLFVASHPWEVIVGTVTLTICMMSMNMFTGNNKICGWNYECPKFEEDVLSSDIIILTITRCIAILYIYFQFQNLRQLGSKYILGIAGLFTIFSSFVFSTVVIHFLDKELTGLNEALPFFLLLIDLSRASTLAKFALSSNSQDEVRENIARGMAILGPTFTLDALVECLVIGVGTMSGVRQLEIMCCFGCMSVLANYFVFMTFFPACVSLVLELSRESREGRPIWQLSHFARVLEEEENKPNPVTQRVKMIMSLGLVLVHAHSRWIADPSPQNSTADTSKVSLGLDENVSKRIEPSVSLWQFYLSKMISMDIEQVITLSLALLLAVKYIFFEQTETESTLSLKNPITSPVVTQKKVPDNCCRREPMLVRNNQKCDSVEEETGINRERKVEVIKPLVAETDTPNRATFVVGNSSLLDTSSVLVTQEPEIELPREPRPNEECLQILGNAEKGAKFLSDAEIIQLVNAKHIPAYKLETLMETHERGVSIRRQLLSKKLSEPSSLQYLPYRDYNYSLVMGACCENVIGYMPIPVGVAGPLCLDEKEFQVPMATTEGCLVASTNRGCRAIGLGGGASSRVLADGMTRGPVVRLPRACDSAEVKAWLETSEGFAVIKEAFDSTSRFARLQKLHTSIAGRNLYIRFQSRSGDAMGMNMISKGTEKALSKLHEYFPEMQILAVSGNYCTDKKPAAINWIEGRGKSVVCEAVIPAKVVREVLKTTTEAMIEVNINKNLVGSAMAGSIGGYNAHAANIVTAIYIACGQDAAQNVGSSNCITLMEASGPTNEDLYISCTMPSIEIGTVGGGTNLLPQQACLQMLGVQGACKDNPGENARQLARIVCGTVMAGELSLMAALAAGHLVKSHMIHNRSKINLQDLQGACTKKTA
Briefly: Inhibition of the incorporation of sodium [14C]acetate into cholesterol in HEP G2 cells. It is filed as functional, cell-based, HepG2.

The target in experiment [4] is T4, 3-hydroxy-3-methylglutaryl-coenzyme A reductase (Homo sapiens) (UniProt P04035).
T4 sequence (whole entry): T3 sequence (P04035 whole entry)
Described as §1. It is filed as functional. Summed up: as §2

Experiment [5] relates to Oryctolagus cuniculus. As to the kind of experiment: Tested in vivo for hypocholesterolemic activity by measuring its ability to decrease serum total cholesterol, after oral administration of 75 mg/kg body wt. per day in normolipidemic NZW rabbits; Not significantly active. It is filed as functional, organism-based. On the set-up: dose 75 mg/kg, route oral.
For experiment [6], the system named is Oryctolagus cuniculus. Briefly: Tested in vivo for hypocholesterolemic activity by measuring its ability to decrease serum total cholesterol, after oral administration of 75 mg/kg body wt. per day in normolipidemic NZW rabbits. The class given is functional. Summed up:
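NZW rabbits (n = 5 or 6) dosed orally daily for 10 days. Serum total cholesterol reported as % change versus control. For 20 mg/kg, that dose was given on days 11-20 after 10 mg/kg, with the value read on day 20. Error given as SEM.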

For the compound `CC(C)c1cc(C(C)(C)C)cc(-c2ccc(F)cc2)c1OCC(O)C[C@@H](O)CC(=O)[O-].[Na+]` (some centres not stated), the half-maximal inhibitory concentration (IC50) in experiment [1] was 400 nM; in experiment [3], greater than 500 nM; in experiment [5], “Not Active”. Also, the Relative potency is 2 in experiment [2] and less than 10 in experiment [4].
`O=C([O-])C[C@H](O)CC(O)COc1c(Cl)cc(Cl)cc1C(c1ccc(F)cc1)c1ccc(F)cc1.[Na+]` (stereo in doubt; 11b) registered a 50% inhibitory concentration (IC50) in experiment [1] of 50 nM. For the same compound, in experiment [6], the Change is -25%.

A word on the IC50: it is the midpoint of a concentration-inhibition curve. A low value points to greater potency in that assay.
